Yeast life ext = yeast lifespan extension. S. cerevisiae growth with nicotinamide, OD615; deaD strain in restrictive glucose medium. inhibition of the nicotinamide effect, % at 10 µM. hit rate 0.68% among 130,000. AID 775;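 active = inhibition above a set limit, placed 3 SD over the median of all compounds, cut at about 26% in these data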;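 note: 0% = nicotinamide-treated wells and 100% = cells grown without nicotinamide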
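assay system = DeaD-strain S. cerevisiae | buffer or medium = restrictive glucose medium | reagent = 1.5 mM nicotinamide | compound = 10 µM single point, 0.25% DMSO | incubation = 48 h compound exposure at 30 °C, humidified | signal = OD615 measurement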
PostGolgi yeast = growth inhibition of a yeast mutant, post-Golgi transport screen; post-Golgi transport phenotypic cell assay; inhibition, % at 10 µM; hit rate 0.9% among 98,000;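 note: yeast cells grown in 1536-well plates; yeast grown about 18 h at 30C before absorbance read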
PostGolgi ctrl = yeast control strain growth, post-Golgi counter-screen | inhibition, % at 10 µM | hit rate 5% among 98,000 | efflux-deficient yeast background strain, growth absorbance A615, 16 h
Yeast growth inh = yeast BB579 growth reduction in restrictive medium | hit rate 0.51% among 140,000 | S. cerevisiae BB579 growth, OD615, 48 h | inhibition, % at 10 µM | AID 804;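 active = inhibition above a set limit, 3 SD over the mean compound inhibition, cut at about 44% in these data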
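Assay system: S. cerevisiae DeaD strain BB579 yeast. Medium: CSMM-D restrictive synthetic medium containing dextrose (glucose). Times: 4 h cell preincubation, 48 h compound exposure, 30 °C humidified. Signal: OD615 turbidity measurement. Benchmarks: positive control amphotericin B 10 µg/mL.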
* = called active by the depositor. This is one part of a sample in which hits are shown more often than they occur. Cut-off read from the data, not from the text of the source, unless noted: active = inhibition above about 30%; inactive = the rest.

CCOC(=O)C1=C(C)N=c2s/c(=C\c3cccn3C)c(=O)n2C1c1cccc(OC)c1OC (configuration not stated) was read as Yeast life ext -12, PostGolgi yeast -1, PostGolgi ctrl 33* and Yeast growth inh -70.
COC(=O)c1[nH]c2cc(C)ccc2c1NC(=O)CN1CCc2cc(OC)c(OC)cc2C1 was read as Yeast life ext -15, PostGolgi yeast 10, PostGolgi ctrl 17 and Yeast growth inh -30.
For COc1ccc(Nc2nc(N)nc(CSc3n[nH]c(-c4ccccc4)n3)n2)cc1 the results were Yeast life ext -14, PostGolgi yeast -2, PostGolgi ctrl 30* and Yeast growth inh -13.
Screening Fc1ccc(-n2c(Cc3ccccc3)nnc2SCc2nc(-c3cccs3)no2)cc1 returned Yeast life ext 3, PostGolgi yeast -1, PostGolgi ctrl 33* and Yeast growth inh -55.
`CC(=O)Nc1ccc(S(=O)(=O)N2CCN(c3cccc(C)c3C)CC2)cc1` gave Yeast life ext 2, PostGolgi yeast 2, PostGolgi ctrl 51* and Yeast growth inh -21.
NNC(=O)c1cccc(COc2ccc(Br)cc2)c1 was read as Yeast life ext -8 and Yeast growth inh 78*.
Screening COc1cc2c(cc1OC)C(c1cc3cc4c(cc3[nH]c1=O)OCO4)N(C(=O)C(C)C)CC2 (configuration not stated) returned Yeast growth inh -19.
For C=CCn1c(-c2ccc(OC)cc2)csc1=Nc1c(C)n(C)n(-c2ccccc2)c1=O the results were Yeast life ext 100*, PostGolgi yeast -7, PostGolgi ctrl 5 and Yeast growth inh -38.
Cc1ccccc1N1C(=O)C(Cl)=C(N2CCCCCC2)C1=O was read as Yeast life ext 2, PostGolgi yeast -3, PostGolgi ctrl 40* and Yeast growth inh -28.
For COc1ccc(NS(=O)(=O)c2ccc(OC)c(NC(=O)CCC3CCCC3)c2)cc1 the results were Yeast life ext -1 and Yeast growth inh -40.
`O=C(/C(=N/N=C/c1ccc(O)c(O)c1O)c1ccccc1)c1ccccc1` gave Yeast life ext -11 and Yeast growth inh 95*.
O=C(Nc1nc(-c2ccccc2)cs1)C1CCCCN1S(=O)(=O)c1ccccc1 (configuration not stated) was read as Yeast life ext -2, PostGolgi yeast -7, PostGolgi ctrl 35* and Yeast growth inh -34.
C#CCOCCOCCOCCNc1nc(N2CCN(C(=O)[C@H](C(C)C)n3cc(CCO)nn3)CC2)nc(N2CCN(C(=O)[C@H](CCCCN)n3cc(CCCC)nn3)CC2)n1 was read as Yeast life ext 1 and Yeast growth inh 8.
`Cc1cc(Cl)ccc1OCCCC(=O)NC1CCN(C)CC1` gave Yeast life ext -6, PostGolgi yeast -3, PostGolgi ctrl 24 and Yeast growth inh -34.
O=C1CSC(c2c(F)cccc2Cl)N1c1cccc(F)c1 (configuration not stated) was read as Yeast life ext -17, PostGolgi yeast -2, PostGolgi ctrl 2 and Yeast growth inh -4.
Screening Clc1c(CSc2nc3ccccc3o2)nc2ccccn12 returned Yeast life ext -19, PostGolgi yeast 2, PostGolgi ctrl 7 and Yeast growth inh -15.
N#Cc1ccc(OCC(=O)NCCc2ccccn2)cc1 was read as Yeast life ext 46*, PostGolgi yeast 3, PostGolgi ctrl -2 and Yeast growth inh -26.
For O=C(CN1CCC(O)(c2ccc3c(c2)OCO3)CC1)OC1CCCCC1 the results were Yeast life ext 2, PostGolgi yeast -5, PostGolgi ctrl 41* and Yeast growth inh -39.
Screening CCCc1ccc(-c2c(C)sc(N)c2C#N)cc1 returned Yeast life ext -13, PostGolgi yeast 5, PostGolgi ctrl 43* and Yeast growth inh -24.
Screening OC(COCc1ccc(Cl)cc1)CN1CCN(c2ccccn2)CC1 (configuration not stated) returned Yeast life ext 2 and Yeast growth inh -19.
Screening Cc1ccc(C)c(N2CCN(C(=O)c3ccccc3Br)CC2)c1 returned Yeast life ext -7, PostGolgi yeast 1, PostGolgi ctrl 29 and Yeast growth inh -38.
`COc1ccc(-n2c(C)c(C(C)=O)c3cc(O)ccc32)cc1` gave Yeast life ext -14, PostGolgi yeast -1, PostGolgi ctrl 32* and Yeast growth inh -40.
COc1cc(NC(=O)NCCN2CCN(c3ccc(Cl)cc3)CC2)ccc1C was read as Yeast life ext -15, PostGolgi yeast 15, PostGolgi ctrl 0 and Yeast growth inh -24.
O=C(COc1ccccc1)NNC(=S)NC(=O)c1ccc(Cl)cc1Cl was read as Yeast growth inh 88*.
COc1ccc(N2CCN(CC(=O)Nc3cccc(S(=O)(=O)N4CCOCC4)c3)CC2)cc1 was read as Yeast life ext 4 and Yeast growth inh -15.
Cc1ccc(-n2nnnc2C(Cl)(Cl)c2nnnn2-c2ccc(C)cc2)cc1 was read as Yeast life ext 13, PostGolgi yeast 108*, PostGolgi ctrl 100* and Yeast growth inh 9.
Screening COc1ccc(CCNC(=O)CSc2nc(O)c(C(C)C)c(=O)[nH]2)cc1OC returned Yeast growth inh -34.
Screening CC(C)c1ccc(N(CC(=O)NCCSC(C)(C)C)S(C)(=O)=O)cc1 returned Yeast life ext -3, PostGolgi yeast -1, PostGolgi ctrl 9 and Yeast growth inh -42.
For Cn1c(Sc2ccc(Br)cc2)c(C=O)c2ccccc21 the results were Yeast life ext -7, PostGolgi yeast -2, PostGolgi ctrl 32* and Yeast growth inh -31.
COC(=O)c1cn(NC(=O)C2CCC(C(C)(C)C)CC2)c(=O)c2ccccc12 (configuration not stated) was read as Yeast life ext -31, PostGolgi yeast 15, PostGolgi ctrl 11 and Yeast growth inh -39.
Screening CN1CCN(CC(O)COc2ccc(OCC(O)CN3CCN(C)CC3)cc2)CC1 (configuration not stated) returned Yeast growth inh -30.
`O=C(Nc1ccc(-c2nc3ccccc3o2)cc1)c1cccnc1` gave Yeast life ext -22, PostGolgi yeast -8, PostGolgi ctrl 17 and Yeast growth inh -2.
COc1ccc(/C=N/NC(=O)c2ccn[nH]2)cc1COc1ccc(F)cc1 was read as Yeast life ext -16, PostGolgi yeast -6, PostGolgi ctrl -3 and Yeast growth inh -23.
Cc1ccc(-c2nnn(CC(=O)NC3CC4CCC3C4)n2)cc1 (configuration not stated) was read as Yeast life ext -7, PostGolgi yeast 3, PostGolgi ctrl 0 and Yeast growth inh -43.
`O=C(O)c1ccccc1Nc1ccc([N+](=O)[O-])cc1` gave Yeast life ext -5 and Yeast growth inh 95*.
Cc1ccc(C(=O)CSc2nnc(CNc3ccc(C)cc3C)n2Cc2ccco2)cc1 was read as Yeast life ext 12, PostGolgi yeast -4, PostGolgi ctrl 40* and Yeast growth inh -28.
For CC(C)C(C)NC(=O)COc1ccc(-c2ccccc2)cc1 (configuration not stated) the results were Yeast life ext -7, PostGolgi yeast 32*, PostGolgi ctrl 18 and Yeast growth inh -81.
COC(=O)c1cccc(NC(=S)NCc2ccc(Cl)cc2)c1 was read as Yeast life ext -1, PostGolgi yeast 11, PostGolgi ctrl 45* and Yeast growth inh -42.
